Most compounds without a hit are left out; they make up all but 1.3% or so of the library.
HNF4A DNA FP = change in binding of human HNF4 alpha to DNA; P41235; HNF4a-FITC DNA binding, fluorescence polarization, 1 h; activity change, % at 10 µM; actives 0.3% (n = 360,000); AID 1224865; in the data active means activity change above about 30%, passing the limit was not always enough
Target sequence (P41235 whole entry, looked up): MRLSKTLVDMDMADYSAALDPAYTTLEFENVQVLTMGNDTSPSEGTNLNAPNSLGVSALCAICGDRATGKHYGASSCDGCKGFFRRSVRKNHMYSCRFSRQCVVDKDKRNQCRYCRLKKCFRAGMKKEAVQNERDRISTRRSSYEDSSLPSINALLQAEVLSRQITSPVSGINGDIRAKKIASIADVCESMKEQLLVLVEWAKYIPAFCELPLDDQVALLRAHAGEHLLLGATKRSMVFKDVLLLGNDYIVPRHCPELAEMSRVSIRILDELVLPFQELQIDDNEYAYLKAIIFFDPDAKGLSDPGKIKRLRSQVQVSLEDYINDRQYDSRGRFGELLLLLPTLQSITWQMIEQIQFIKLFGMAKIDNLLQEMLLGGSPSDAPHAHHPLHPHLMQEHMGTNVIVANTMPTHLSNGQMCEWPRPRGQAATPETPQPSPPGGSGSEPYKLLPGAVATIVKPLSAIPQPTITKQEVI
XiGFP reactiv = activators of X-chromosome reactivation in mouse fibroblasts | XiGFP mouse fibroblasts, % GFP-positive cells imaging, 3 d; cells co-treated with 5-aza-dC sensitizer; scaled so ellipticine positive control = 100% | activation, % at 7.58 µM | actives 0.055% (n = 360,000);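 active means mean normalized replicate activation at least 10% and every replicate at or above 10%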;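 further: 0% = median of on-plate neutral control wells and 100% = ellipticine 6 µM median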
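System: SV40-immortalized XiGFP fibroblast cells, line 68-5-11 / Incubation: 3-day compound exposure, then 15 min fixation at room temperature / Compound: single concentration per compound, delivered by pin transfer / Buffer or medium: DMEM plus 5-aza-dC sensitizer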
Rpn11 block = blocks the human proteasome subunit Rpn11 | inhibition, % at 20 µM | human 26S proteasome, Ub4-pepOG fluorescence polarization; 20S core pre-blocked with epoxomicin | AID 588493 | actives 0.59% (n = 360,000);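 active means inhibition at 20 µM, scaled to each plate's controls, above about 33%, limit read from the data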
TPT1 inhibitor = inhibitors of Candida albicans tRNA 2'-phosphotransferase TPT1 | recombinant caTPT1, FP RNA substrate dephosphorylation | inhibition, % at 5 µM | actives 0.81% (n = 300,000) | AID 1962;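 active means inhibition above the mean of all tested compounds plus 3 SD, set per screening campaign, cut at about 24% in these data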;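 further: plate controls were DMSO alone for no effect and ferristatin control at 100 nM for full effect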
aDG glyco act = increases alpha dystroglycan glycosylation; AID 624168; Pro5-aDG cells, alpha-DG glycosylation AlphaScreen (IIH6); 0% Pro5, 100% B10-LARGE cell signal; actives 0.22% (n = 360,000); activation, % at 10 µM;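 active means activation of at least 8% versus controls, or a plate z-score of at least 8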;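 further: Pro5 are CHO cells carrying HIG-tagged alpha-DG that lacks glycosylation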
CSN deneddyl inh = CSN deneddylation inhibition | Q92905 | Purified CSN, SCF-Nedd8-OG deneddylation, fluorescence polarization | actives 0.38% (n = 360,000) | inhibition, % at 12.5 µM;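 active means pattern-corrected inhibition above about 35%, with an unprinted fluorescence ratio check between 0.5 and 1.5, limit read from the data, passing the limit was not always enough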;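 further: 0% = enzyme with substrate and 100% = substrate without enzyme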
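Material: purified human Csn5 enzyme expressed in HEK293T cells / Medium: Tris buffer pH 7.5, NaCl, DTT, Tween-20, trehalose, ovalbumin / Compound dosing: 12.5 µM single point / Schedule: 90 min incubation of compound, enzyme and substrate at room temperature / Signal: fluorescence polarization of the substrate / Control set: no-enzyme wells high, enzyme-with-substrate wells low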
aDG conf = alpha-DG glycosylation activation, confirmation; shares compounds with aDG glyco act; Pro5-aDG cells, IIH6 AlphaLISA; scaled to LARGE-overexpressing B10 cells as 100%; activation, % at 10 µM (by protocol); actives 17% (n = 600); AID 651671;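 active means activation of at least 7% in one or more replicates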;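 further: cells exposed to compound for two days before detection; 0% = DMSO-treated Pro5 cells and 100% = DMSO-treated B10-LARGE cells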
Numbers without * were called inactive; . = not tested or not shown.

SMILES	HNF4A DNA FP	XiGFP reactiv	Rpn11 block	TPT1 inhibitor	aDG glyco act	CSN deneddyl inh	aDG conf
COc1cc(OC)cc(C(=O)Nc2cccc(N3CCCC3)c2)c1	7	.	4	2	3.7*	11	2
Cc1cccc(/C=C2/Sc3ccc(C(=O)NCCN4CCCC4)cc3NC2=O)c1	6	0	-8	1	8.2*	8	7.8*
COc1ccc(CN2CCC(C(=O)Nc3ccc(Oc4cccnc4)cc3)CC2)c(C)c1C	-1	0	8	0	2.2*	-8	4.7*
CN(C)S(=O)(=O)c1cccc(NC(=O)CCc2nc3sc4c(c3c(=O)[nH]2)CCCC4)c1	0	0	1	.	0	-5	.
CCOc1ccccc1Nc1cc(C)c2cccc(C)c2n1	-1	0	3	-3	0	2	.
C[C@H](O)C#Cc1ccc2c(c1)O[C@H](CN(C)C(=O)c1ccccc1)[C@@H](C)CN([C@@H](C)CO)S2(=O)=O	.	-1	.	.	.	.	.
O=C(Cn1ncc2c(=O)oc3ccccc3c21)NCC1COc2ccccc2O1 (stereo unspecified)	1	0	1	1	8.2*	1	0
COc1ccc(C)cc1S(=O)(=O)N(CC(=O)N1CCOCC1)c1cc(C)cc(C)c1	-1	0	2	-4	0	0	.
CN(C)CCCN1C(=O)c2cccc3c(Br)ccc(c23)C1=O	-32	0	-31	-7	1	5	.
O=C(CN1CCCC1)Nc1c(C(=O)C2CC2)oc2ccccc12	0	0	-4	-2	0	-2	.
COc1ccc(-c2cc(C3CCN(c4ccc(C(C)=O)cc4[N+](=O)[O-])CC3)[nH]n2)cc1	1	.	6	-1	10*	2	4
CN(CC(=O)Nc1cccc(Cl)c1)S(=O)(=O)c1ccc2[nH]c(=O)oc2c1	-7	0	3	4	5.7*	7	-1
O=C(O)CSc1nnc(-c2ccccc2O)n1Cc1ccccc1	0	.	0	-2	83*	-5	0
Cc1cc2ncc(S(=O)(=O)c3ccccc3)c(N)n2n1	1	0	1	-2	6.3*	-1	1
COCCNc1nc(NCCOc2ccccc2)c2sc(-c3ccccc3)cc2n1	3	0	2	.	7.6*	-3	6.9*
FC(F)(F)c1cccc(Cc2noc(CN3CCC(c4ccncc4)CC3)n2)c1	4	0	-7	-1	6.1*	1	2
CCc1ccc(S(=O)(=O)NCc2ccc(C(=O)NCCN(Cc3ccccc3)C(C)C)cc2)cc1	0	0	-4	.	4.5*	-1	2
O=C(NCc1cccnc1)c1ccc(-c2cc3ccccc3oc2=O)cc1	-5	0	-4	1	5.6*	5	0
O=[N+]([O-])c1ccc2ncnc(N3CCN(Cc4ccc5c(c4)OCO5)CC3)c2c1	0	0	5	2	1	1	.
COc1ccc(-c2c(C#N)c(N)nc3sc(C(=O)c4ccccc4)c(N)c23)cc1	11	0	19	5	1	-1	.
CCOC(=O)C(=CNc1cc(C)nn1-c1ccc(C)cc1)C(=O)OCC	2	.	0	-3	4.7*	-1	1
Cc1cc(NC(=O)CSc2ncnc3sccc23)no1	-3	0	6	0	0	-2	.
CCOC1=C2CN(S(=O)(=O)c3ccc(C)cc3)C(c3ccc(C)cc3)CC2N(S(=O)(=O)c2ccc(C)cc2)C(c2ccccc2)C1 (stereo unspecified)	-5	0	.	.	2	1	.
CS(=O)(=O)Nc1ccc2c(c1)[C@H]1C[C@@H](CC(=O)NCc3ccncc3)O[C@@H](CO)[C@H]1O2	.	0	.	.	.	.	.
COc1ccccc1CN=Cc1[nH]c2ccc(Br)c(Cl)c2c1O	20	.	.	19	5.8*	3	1
SMILES	HNF4A DNA FP	XiGFP reactiv	Rpn11 block	TPT1 inhibitor	aDG glyco act	CSN deneddyl inh	aDG conf
COc1cccc(S(=O)(=O)N[C@H]2CC[C@@H](CC(=O)NCc3ccc(Cl)cc3)O[C@H]2CO)c1	.	0	.	.	.	.	.
CC(=O)NCCN=C(C)c1sc2ccccc2c1O	-3	.	-2	1	0	0	.
CCOC(=O)c1cn2ccc(C)cc2n1	-6	0	-3	1	20*	-4	1
COC(=O)C1=NN(C(C)(C)CC(C)=O)C2C(=O)N(C3CCCCC3)C(=O)C12 (stereo unspecified)	3	0	-2	-3	3.1*	-4	-1
Cc1cc(C(=O)Nc2ccc(Cl)cc2)n(-c2ccccc2)n1	1	0	4	0	2.7*	0	0
COc1cccc(C(=O)Nc2ccc3c(c2)OC[C@@H](C)NC[C@H](C)[C@@H](OC)CN(C)C3=O)c1	.	0	.	.	.	.	.
O=c1cc(O)c2c(=O)n(Cc3ccccc3)c3ccccc3c2o1	5	0	8	5	0	3	.
O=C(NCCN1CCOCC1)c1cccc2c1C(=O)c1ccc(N3CCCC3)cc1S2(=O)=O	68	0	.	.	0	35	.
CN(CC(=O)Nc1cccc(F)c1)C(=O)c1cccc(S(=O)(=O)N2CCN(c3ccccc3)CC2)c1	2	0	8	-1	8.0*	4	-1
CC(=O)N1C[C@@H]2[C@H](c3ccccc31)[C@@H](CO)N2C(=O)Nc1ccc(F)cc1	.	0	.	.	.	.	.
Cc1ccc(/C=C2\SC(=S)N(CCCC(=O)Nc3cc(C)on3)C2=O)cc1	4	0	-6	-6	0	-5	.
O=Cc1cc2cc3c(cc2nc1Cl)OCCO3	.	.	.	-3	.	.	.
CO[C@@H]1CN(C)C(=O)c2ccc(NC(=O)c3ccno3)cc2OC[C@@H](C)NC[C@@H]1C	.	0	.	.	.	.	.
CCC(c1nnnn1Cc1cccs1)N1CCN(c2nc3ccccc3s2)CC1 (stereo unspecified)	3	.	-5	-3	12*	0	3.4*
COc1cc(C(=O)C(=O)N2CCC(Cc3ccccc3)CC2)cc2ccccc12	2	0	.	.	10*	-1	0
O=C(Nc1cccc(Cl)c1)Nc1sccc1-c1nc2ccccc2s1	10	0	.	11	4.4*	5	-1
